Source: ChEMBL document CHEMBL4145521, “Regioselective synthesis of 3,4-diaryl-5-unsubstituted isoxazoles, analogues of natural cytostatic combretastatin A4” (Eur J Med Chem, 2018)

How the values were obtained:
Format in all cases: functional
RPMI-8226 [1] = experiment: Cytotoxicity against human RPMI8226 cells incubated for 48 hrs by sulforhodamine B assay; settings: RPMI-8226, 48 h
MDA-MB-435 [2] = experiment: Cytotoxicity against human MDA-MB-435 cells assessed as cell growth at 1 uM incubated for 48 hrs by sulforhodamine B assay relative to control; settings: MDA-MB-435, 48 h, read-out: Activity
HOP-92 = experiment: Cytotoxicity against human HOP92 cells assessed as cell growth at 10 uM incubated for 48 hrs by sulforhodamine B assay relative to control; settings: HOP-92, 48 h, read-out: Activity
K562 [3] = experiment: Cytotoxicity against human K562 cells incubated for 48 hrs by sulforhodamine B assay; settings: K562, 48 h
OVCAR-3 = experiment: Cytotoxicity against human OVCAR3 cells incubated for 48 hrs by sulforhodamine B assay; settings: OVCAR-3, 48 h
HOP-62 = experiment: Cytotoxicity against human HOP62 cells assessed as cell growth at 1 uM incubated for 48 hrs by sulforhodamine B assay relative to control; settings: HOP-62, 48 h, read-out: Activity
A549 [4] = experiment: Cytotoxicity against human A549/ATCC cells assessed as cell growth at 100 uM incubated for 48 hrs by sulforhodamine B assay relative to control; settings: A549, 48 h, read-out: Activity
T47D = experiment: Cytotoxicity against human T47D cells assessed as cell growth at 10 uM incubated for 48 hrs by sulforhodamine B assay relative to control; settings: read-out: Activity
LOX IMVI = experiment: Cytotoxicity against human LOXIMVI cells assessed as cell growth at 0.1 uM incubated for 48 hrs by sulforhodamine B assay relative to control; settings: read-out: Activity
PC-3 = experiment: Cytotoxicity against human PC3 cells assessed as cell growth at 1 uM incubated for 48 hrs by sulforhodamine B assay relative to control; settings: PC-3, 48 h, read-out: Activity
U-251 = experiment: Cytotoxicity against human U251 cells assessed as cell growth at 100 uM incubated for 48 hrs by sulforhodamine B assay relative to control; settings: U-251, 48 h, read-out: Activity
OVCAR-5 [5] = experiment: Cytotoxicity against human OVCAR5 cells assessed as cell growth at 100 uM incubated for 48 hrs by sulforhodamine B assay relative to control; settings: OVCAR-5, 48 h, read-out: Activity
CCRF-CEM = experiment: Cytotoxicity against human CCRF-CEM cells assessed as cell growth at 100 uM incubated for 48 hrs by sulforhodamine B assay relative to control; settings: read-out: Activity
COLO 205 = experiment: Cytotoxicity against human COLO205 cells assessed as cell growth at 1 uM incubated for 48 hrs by sulforhodamine B assay relative to control; settings: COLO 205, 48 h, read-out: Activity
OVCAR-8 = experiment: Cytotoxicity against human OVCAR8 cells assessed as cell growth at 0.1 uM incubated for 48 hrs by sulforhodamine B assay relative to control; settings: OVCAR-8, 48 h, read-out: Activity
MDA-MB-435 [6] = experiment: Cytotoxicity against human MDA-MB-435 cells assessed as cell growth at 100 uM incubated for 48 hrs by sulforhodamine B assay relative to control; settings: MDA-MB-435, 48 h, read-out: Activity
SK-MEL-5 = experiment: Cytotoxicity against human SK-MEL-5 cells assessed as cell growth at 100 uM incubated for 48 hrs by sulforhodamine B assay relative to control; settings: SK-MEL-5, 48 h, read-out: Activity
OVCAR-5 [7] = experiment: Cytotoxicity against human OVCAR5 cells assessed as cell growth at 1 uM incubated for 48 hrs by sulforhodamine B assay relative to control; settings: OVCAR-5, 48 h, read-out: Activity
ACHN = experiment: Cytotoxicity against human ACHN cells assessed as cell growth at 10 uM incubated for 48 hrs by sulforhodamine B assay relative to control; settings: read-out: Activity
RPMI-8226 [8] = experiment: Cytotoxicity against human RPMI8226 cells assessed as cell growth at 0.1 uM incubated for 48 hrs by sulforhodamine B assay relative to control; settings: RPMI-8226, 48 h, read-out: Activity
DU-145 = experiment: Cytotoxicity against human DU145 cells assessed as cell growth at 0.01 uM incubated for 48 hrs by sulforhodamine B assay relative to control; settings: DU-145, 48 h, read-out: Activity
RXF 393 = experiment: Cytotoxicity against human RXF393 cells assessed as cell growth at 10 uM incubated for 48 hrs by sulforhodamine B assay relative to control; settings: RXF 393, 48 h, read-out: Activity
A549 [9] = experiment: Cytotoxicity against human A549/ATCC cells assessed as cell growth at 1 uM incubated for 48 hrs by sulforhodamine B assay relative to control; settings: A549, 48 h, read-out: Activity
HCC 2998 = experiment: Cytotoxicity against human HCC2998 cells incubated for 48 hrs by sulforhodamine B assay; settings: HCC 2998, 48 h
A498 = experiment: Cytotoxicity against human A498 cells incubated for 48 hrs by sulforhodamine B assay; settings: A498, 48 h
SK-MEL-2 = experiment: Cytotoxicity against human SK-MEL-2 cells assessed as cell growth at 1 uM incubated for 48 hrs by sulforhodamine B assay relative to control; settings: SK-MEL-2, 48 h, read-out: Activity
HCT-15 = experiment: Cytotoxicity against human HCT15 cells assessed as cell growth at 1 uM incubated for 48 hrs by sulforhodamine B assay relative to control; settings: HCT-15, 48 h, read-out: Activity
Paracentrotus lividus = experiment: Antimitotic activity against Paracentrotus lividus embryo assessed as cleavage alteration measured at 2.5 hrs post fertilization by light microscopy
Procedure, shortened: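 Sea urchin eggs were fertilized with diluted sperm and cultured at room temperature in filtered seawater with paddle agitation (60 rpm), at up to 2000 embryos/mL. The effective threshold concentration causing cleavage alteration, death before hatching or full mitotic arrest was scored in duplicate.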

K562 [10] = experiment: Cytotoxicity against human K562 cells assessed as cell growth at 0.1 uM incubated for 48 hrs by sulforhodamine B assay relative to control; settings: K562, 48 h, read-out: Activity
SNB-19 = experiment: Cytotoxicity against human SNB19 cells assessed as cell growth at 10 uM incubated for 48 hrs by sulforhodamine B assay relative to control; settings: SNB-19, 48 h, read-out: Activity
[11] = read-out: LC50 (the source's name)
[12] = read-out: pLC50 (the source's name) (converted)

Molecule `COc1ccc(-c2nocc2-c2cc(OC)c(OC)c(OC)c2)cc1` has a GI50 (RPMI-8226 [1]; read-out: GI50) of 440 nM, a CC50 (RPMI-8226 [1]; [11]) of over 100000 nM and a TGI (RPMI-8226 [1]; read-out: TGI) of 30500 nM. The GI50 (RPMI-8226 [1]; read-out: pGI50 (converted)) was 437 nM, the CC50 (RPMI-8226 [1]; [12]) was over 100000 nM and the TGI (RPMI-8226 [1]; read-out: pTGI (converted)) was 30200 nM. It also gave a growth at 1 µM (MDA-MB-435 [2]) of -25%, a growth at 10 µM (HOP-92) of 49% and a GI50 (K562 [3]; read-out: GI50) of 47.1 nM. The LC50 (50% lethal concentration) (K562 [3]; read-out: LC50) was over 100000 nM, the TGI (K562 [3]; read-out: TGI) was over 100000 nM and the GI50 (K562 [3]; read-out: pGI50 (converted)) was 46.8 nM. It also gave an LC50 (50% lethal concentration) (K562 [3]; read-out: pLC50 (converted)) of over 100000 nM, a TGI (K562 [3]; read-out: pTGI) of over 100000 nM and a GI50 (OVCAR-3; read-out: GI50) of 38.6 nM. It also gave an LC50 (50% lethal concentration) (OVCAR-3; read-out: LC50) of over 100000 nM, a TGI (OVCAR-3; read-out: TGI) of 1320 nM and a GI50 (OVCAR-3; read-out: pGI50 (converted)) of 38.9 nM. It also gave an LC50 (50% lethal concentration) (OVCAR-3; read-out: pLC50 (converted)) of over 100000 nM, a TGI (OVCAR-3; read-out: pTGI (converted)) of 1320 nM and a growth at 1 µM (HOP-62) of 39%. The growth at 100 µM (A549 [4]) was 6%, the growth at 10 µM (T47D) was 52% and the growth at 0.1 µM (LOX IMVI) was 55%. It also gave a growth at 1 µM (PC-3) of 18%, a growth at 100 µM (U-251) of -4% and a growth at 100 µM (OVCAR-5 [5]) of 21%. The growth at 100 µM (CCRF-CEM) was 4%, the growth at 1 µM (COLO 205) was 11% and the growth at 0.1 µM (OVCAR-8) was 74%. For the same molecule, the growth at 100 µM (MDA-MB-435 [6]) was -9%, the growth at 100 µM (SK-MEL-5) was -99% and the growth at 1 µM (OVCAR-5 [7]) was 53%. The growth at 10 µM (ACHN) was 29%, the growth at 0.1 µM (RPMI-8226 [8]) was 82% and the growth at 0.01 µM (DU-145) was 99%. For the same molecule, the growth at 10 µM (RXF 393) was 1%, the growth at 1 µM (A549 [9]) was 28% and the GI50 (HCC 2998; read-out: GI50) was 347 nM. It also gave a CC50 (HCC 2998; [11]) of over 100000 nM, a TGI (HCC 2998; read-out: TGI) of 22200 nM and a GI50 (HCC 2998; read-out: pGI50 (converted)) of 347 nM. It also gave a CC50 (HCC 2998; [12]) of over 100000 nM, a TGI (HCC 2998; read-out: pTGI (converted)) of 22400 nM and a GI50 (A498; read-out: GI50) of 33.6 nM. It also gave an LC50 (A498; read-out: LC50) of over 100000 nM, a TGI (A498; read-out: TGI) of 816 nM and a GI50 (A498; read-out: pGI50 (converted)) of 33.9 nM. The LC50 (A498; read-out: pLC50 (converted)) was over 100000 nM, the TGI (A498; read-out: pTGI (converted)) was 813 nM and the growth at 1 µM (SK-MEL-2) was 28%. For the same molecule, the growth at 1 µM (HCT-15) was 23%, the EC (Paracentrotus lividus) was 0.01 µM and the growth at 0.1 µM (K562 [10]) was 24%. For the same molecule, the growth at 10 µM (SNB-19) was 29%.
